Source: the M2OR odorant receptor database

Legend:
Conditions in all cases: stereoisomer not certain
OR51D1 (Homo sapiens) = biological target: T1, OR51D1 (Homo sapiens) (UniProt Q8NGF3)
T1 sequence (whole entry): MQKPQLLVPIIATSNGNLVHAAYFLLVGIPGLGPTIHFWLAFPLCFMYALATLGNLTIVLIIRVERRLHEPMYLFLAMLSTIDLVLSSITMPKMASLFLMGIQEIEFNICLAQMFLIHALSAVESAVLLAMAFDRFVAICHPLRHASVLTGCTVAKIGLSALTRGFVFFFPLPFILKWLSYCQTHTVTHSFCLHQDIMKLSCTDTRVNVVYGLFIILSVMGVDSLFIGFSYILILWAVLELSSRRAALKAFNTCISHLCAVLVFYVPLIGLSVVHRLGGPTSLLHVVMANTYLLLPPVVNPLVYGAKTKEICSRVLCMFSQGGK
Summary of the method: (§1)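 Assay methods differ from source to source, frequently being transient luciferase assays in mammalian cell lines. For each receptor–molecule pair, the label responsive (active) applies when the original authors judged the measured signal statistically different from baseline, and non-responsive (inactive) applies otherwise.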

OR51E1 (Homo sapiens) = biological target: T2, OR51E1 (Homo sapiens) (UniProt Q8TCB6)
T2 sequence (whole entry): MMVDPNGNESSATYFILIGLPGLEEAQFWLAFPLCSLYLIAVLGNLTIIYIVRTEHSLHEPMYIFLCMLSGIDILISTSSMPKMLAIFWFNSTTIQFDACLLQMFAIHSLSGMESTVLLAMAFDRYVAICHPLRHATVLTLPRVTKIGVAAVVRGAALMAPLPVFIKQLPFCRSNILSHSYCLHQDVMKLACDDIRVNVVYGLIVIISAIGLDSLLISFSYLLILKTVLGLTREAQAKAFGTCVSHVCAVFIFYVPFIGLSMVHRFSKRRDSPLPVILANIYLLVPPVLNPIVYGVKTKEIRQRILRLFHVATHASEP
Summary of the method: as §1

OR51E2 (Homo sapiens) = biological target: T3, OR51E2 (Homo sapiens) (UniProt Q9H255)
T3 sequence (whole entry): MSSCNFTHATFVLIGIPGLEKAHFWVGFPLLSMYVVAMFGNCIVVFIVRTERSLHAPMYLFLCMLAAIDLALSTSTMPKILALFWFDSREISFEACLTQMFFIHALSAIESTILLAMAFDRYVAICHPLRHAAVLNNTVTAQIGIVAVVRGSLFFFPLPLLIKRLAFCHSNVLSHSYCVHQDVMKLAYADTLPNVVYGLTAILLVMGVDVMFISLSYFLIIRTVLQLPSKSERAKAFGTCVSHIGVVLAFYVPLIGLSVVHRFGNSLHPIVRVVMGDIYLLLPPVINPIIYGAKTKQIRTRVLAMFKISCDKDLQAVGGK
Summary of the method: as §1

OR51F2 (Homo sapiens) = biological target: T4, OR51F2 (Homo sapiens) (UniProt Q8NH61)
T4 sequence (whole entry): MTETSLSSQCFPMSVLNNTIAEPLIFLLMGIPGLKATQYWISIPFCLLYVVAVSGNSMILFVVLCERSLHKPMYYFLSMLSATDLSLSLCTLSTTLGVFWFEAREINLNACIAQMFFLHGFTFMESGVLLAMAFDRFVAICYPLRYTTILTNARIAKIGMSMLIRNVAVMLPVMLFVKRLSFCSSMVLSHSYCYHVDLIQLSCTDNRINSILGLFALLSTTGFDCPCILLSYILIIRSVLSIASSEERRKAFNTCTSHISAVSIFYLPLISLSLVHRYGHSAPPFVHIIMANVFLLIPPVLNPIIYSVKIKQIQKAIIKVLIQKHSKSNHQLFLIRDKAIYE
Summary of the method: as §1

OR51G1 (Homo sapiens) = biological target: T5, OR51G1 (Homo sapiens) (UniProt Q8NGK1)
T5 sequence (whole entry): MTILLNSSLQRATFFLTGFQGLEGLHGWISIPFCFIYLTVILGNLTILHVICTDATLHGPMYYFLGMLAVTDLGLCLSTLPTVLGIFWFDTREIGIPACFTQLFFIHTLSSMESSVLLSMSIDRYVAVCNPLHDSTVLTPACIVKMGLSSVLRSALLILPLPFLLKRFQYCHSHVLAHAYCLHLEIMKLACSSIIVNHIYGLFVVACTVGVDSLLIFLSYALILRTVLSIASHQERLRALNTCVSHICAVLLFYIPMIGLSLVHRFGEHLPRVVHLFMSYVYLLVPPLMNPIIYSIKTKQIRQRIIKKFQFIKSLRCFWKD
Summary of the method: as §1

OR51G2 (Homo sapiens) = biological target: T6, OR51G2 (Homo sapiens) (UniProt Q8NGK0)
T6 sequence (whole entry): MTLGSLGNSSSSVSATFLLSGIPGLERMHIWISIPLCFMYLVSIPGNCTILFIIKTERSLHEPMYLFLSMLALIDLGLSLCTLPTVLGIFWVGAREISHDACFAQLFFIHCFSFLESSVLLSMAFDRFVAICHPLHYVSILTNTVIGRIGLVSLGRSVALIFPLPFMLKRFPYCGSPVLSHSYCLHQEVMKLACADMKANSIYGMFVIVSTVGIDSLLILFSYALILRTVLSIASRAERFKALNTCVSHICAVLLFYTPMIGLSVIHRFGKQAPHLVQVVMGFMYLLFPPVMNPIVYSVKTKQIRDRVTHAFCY
Summary of the method: as §1

OR51I1 (Homo sapiens) = biological target: T7, OR51I1 (Homo sapiens) (UniProt Q9H343)
T7 sequence (whole entry): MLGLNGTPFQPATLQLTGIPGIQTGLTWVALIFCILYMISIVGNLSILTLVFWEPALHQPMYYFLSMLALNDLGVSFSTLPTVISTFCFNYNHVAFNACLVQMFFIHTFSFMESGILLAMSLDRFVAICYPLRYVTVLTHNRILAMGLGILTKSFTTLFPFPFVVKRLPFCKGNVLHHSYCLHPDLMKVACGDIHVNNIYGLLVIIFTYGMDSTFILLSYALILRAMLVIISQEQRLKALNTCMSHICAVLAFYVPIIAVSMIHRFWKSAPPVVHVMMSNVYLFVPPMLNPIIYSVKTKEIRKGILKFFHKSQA
Summary of the method: as §1

OR51I2 (Homo sapiens) = biological target: T8, OR51I2 (Homo sapiens) (UniProt Q9H344)
T8 sequence (whole entry): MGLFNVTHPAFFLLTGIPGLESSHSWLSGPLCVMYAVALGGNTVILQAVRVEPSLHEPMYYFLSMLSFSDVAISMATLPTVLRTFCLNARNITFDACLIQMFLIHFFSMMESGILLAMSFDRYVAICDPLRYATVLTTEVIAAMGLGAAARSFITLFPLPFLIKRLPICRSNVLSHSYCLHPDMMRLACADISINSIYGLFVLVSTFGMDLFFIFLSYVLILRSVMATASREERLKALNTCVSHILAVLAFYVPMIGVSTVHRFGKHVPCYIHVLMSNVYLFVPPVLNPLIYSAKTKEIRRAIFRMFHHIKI
Summary of the method: as §1

OR51J1 (Homo sapiens) = biological target: T9, OR51J1 (Homo sapiens) (UniProt Q9H342)
T9 sequence (whole entry): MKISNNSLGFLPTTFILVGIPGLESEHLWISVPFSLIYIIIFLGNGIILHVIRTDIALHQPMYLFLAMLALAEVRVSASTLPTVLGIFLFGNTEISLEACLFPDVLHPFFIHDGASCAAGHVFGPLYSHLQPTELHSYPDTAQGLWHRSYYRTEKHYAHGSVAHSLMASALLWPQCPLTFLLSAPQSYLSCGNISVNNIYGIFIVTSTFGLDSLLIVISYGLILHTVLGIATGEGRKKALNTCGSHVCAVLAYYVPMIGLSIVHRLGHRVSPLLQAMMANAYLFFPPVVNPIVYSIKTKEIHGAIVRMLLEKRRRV
Summary of the method: as §1

OR51L1 (Homo sapiens) = biological target: T10, OR51L1 (Homo sapiens) (UniProt Q8NGJ5)
T10 sequence (whole entry): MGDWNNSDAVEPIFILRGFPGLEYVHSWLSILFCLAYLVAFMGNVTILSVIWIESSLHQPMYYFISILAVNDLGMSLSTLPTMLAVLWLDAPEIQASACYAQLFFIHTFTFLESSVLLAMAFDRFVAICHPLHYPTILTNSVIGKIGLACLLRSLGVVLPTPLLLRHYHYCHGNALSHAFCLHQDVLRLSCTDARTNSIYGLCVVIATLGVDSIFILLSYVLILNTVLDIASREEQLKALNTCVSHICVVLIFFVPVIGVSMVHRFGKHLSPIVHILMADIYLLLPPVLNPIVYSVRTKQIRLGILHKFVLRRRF
Summary of the method: as §1

OR51M1 (Homo sapiens) = biological target: T11, OR51M1 (Homo sapiens) (UniProt Q9H341)
T11 sequence (whole entry): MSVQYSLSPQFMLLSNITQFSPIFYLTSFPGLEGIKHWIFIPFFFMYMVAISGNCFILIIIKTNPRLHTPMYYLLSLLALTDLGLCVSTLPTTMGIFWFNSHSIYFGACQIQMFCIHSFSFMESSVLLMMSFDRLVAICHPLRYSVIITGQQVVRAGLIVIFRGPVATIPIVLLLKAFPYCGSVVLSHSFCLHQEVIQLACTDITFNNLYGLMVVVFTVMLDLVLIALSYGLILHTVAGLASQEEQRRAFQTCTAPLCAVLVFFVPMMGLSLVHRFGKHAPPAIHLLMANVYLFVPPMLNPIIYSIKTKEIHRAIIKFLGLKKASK
Summary of the method: as §1

OR51Q1 (Homo sapiens) = biological target: T12, OR51Q1 (Homo sapiens) (UniProt Q8NH59)
T12 sequence (whole entry): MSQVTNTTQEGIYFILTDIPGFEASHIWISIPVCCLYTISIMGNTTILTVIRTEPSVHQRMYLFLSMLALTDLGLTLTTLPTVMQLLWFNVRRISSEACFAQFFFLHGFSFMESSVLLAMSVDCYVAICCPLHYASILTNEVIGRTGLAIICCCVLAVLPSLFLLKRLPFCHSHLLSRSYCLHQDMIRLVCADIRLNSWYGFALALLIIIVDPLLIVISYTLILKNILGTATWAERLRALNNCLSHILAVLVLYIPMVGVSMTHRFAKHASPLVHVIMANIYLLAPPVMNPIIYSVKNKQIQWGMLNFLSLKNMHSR
Summary of the method: as §1

OR51S1 (Homo sapiens) = biological target: T13, OR51S1 (Homo sapiens) (UniProt Q8NGJ8)
T13 sequence (whole entry): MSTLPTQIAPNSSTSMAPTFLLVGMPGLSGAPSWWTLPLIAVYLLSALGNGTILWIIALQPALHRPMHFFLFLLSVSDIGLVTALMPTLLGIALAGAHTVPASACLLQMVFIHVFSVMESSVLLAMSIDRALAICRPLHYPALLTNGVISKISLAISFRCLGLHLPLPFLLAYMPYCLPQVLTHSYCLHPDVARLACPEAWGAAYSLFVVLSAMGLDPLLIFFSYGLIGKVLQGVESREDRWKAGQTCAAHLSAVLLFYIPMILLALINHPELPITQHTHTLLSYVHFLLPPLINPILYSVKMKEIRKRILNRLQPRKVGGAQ
Summary of the method: as §1

OR51V1 (Homo sapiens) = biological target: T14, OR51V1 (Homo sapiens) (UniProt Q9H2C8)
T14 sequence (whole entry): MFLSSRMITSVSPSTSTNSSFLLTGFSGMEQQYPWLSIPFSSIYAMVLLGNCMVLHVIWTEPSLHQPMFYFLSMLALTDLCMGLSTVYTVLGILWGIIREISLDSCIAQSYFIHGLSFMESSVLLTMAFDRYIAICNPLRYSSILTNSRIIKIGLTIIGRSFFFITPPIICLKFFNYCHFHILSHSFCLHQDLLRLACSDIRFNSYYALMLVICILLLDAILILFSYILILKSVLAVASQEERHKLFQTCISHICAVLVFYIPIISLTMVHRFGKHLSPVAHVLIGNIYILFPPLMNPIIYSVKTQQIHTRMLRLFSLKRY
Summary of the method: as §1

OR52A1 (Homo sapiens) = biological target: T15, OR52A1 (Homo sapiens) (UniProt Q9UKL2)
T15 sequence (whole entry): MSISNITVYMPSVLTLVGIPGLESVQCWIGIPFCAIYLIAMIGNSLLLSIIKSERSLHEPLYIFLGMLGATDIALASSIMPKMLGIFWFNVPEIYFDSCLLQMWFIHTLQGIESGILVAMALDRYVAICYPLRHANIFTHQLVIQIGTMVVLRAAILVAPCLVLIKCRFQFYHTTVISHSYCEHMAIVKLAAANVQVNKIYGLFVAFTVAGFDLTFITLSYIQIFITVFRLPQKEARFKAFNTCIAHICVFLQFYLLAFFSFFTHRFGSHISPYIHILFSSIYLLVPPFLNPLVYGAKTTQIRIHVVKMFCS
Summary of the method: as §1

Measured: odorant receptor agonist call

CCCC(S)CCOC(C)=O (stereo not given)
inactive: all assays above
